Data: ChEMBL document CHEMBL3864121, “Development of ebsulfur analogues as potent antibacterials against methicillin-resistant Staphylococcus aureus” (Bioorg Med Chem, 2016)
Converted amounts (≈) assume the structure as drawn.

Tested on: Staphylococcus aureus
Experiment: Antibacterial activity against methicillin-sensitive Staphylococcus aureus ATCC 6538 measured after overnight incubation by broth double-dilution method
Format: functional
Details: not given
Outline: (§1)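 MIC by broth double-dilution in liquid Mueller-Hinton medium. Values are reported in µg/mL.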

**Q.** Which MIC does the source give for `COc1cc(OC)cc(-n2sc3ccccc3c2=O)c1` here?
**A.** 1 µg/mL (≈ 3.48 µM)

Tested on: Staphylococcus aureus
Experiment: Antibacterial activity against methicillin-sensitive Staphylococcus aureus ATCC 25923 measured after overnight incubation by broth double-dilution method
Format: functional
Details: not given
Outline: as §1

**Q.** With `COc1cc(OC)cc(-n2sc3ccccc3c2=O)c1` as the compound, how does the MIC read?
**A.** 0.5 µg/mL (≈ 1.74 µM)

Tested on: Staphylococcus aureus
Experiment: Antibacterial activity against methicillin-sensitive Staphylococcus aureus ATCC 29213 measured after overnight incubation by broth double-dilution method
Format: functional
Details: not given
Outline: as §1

**Q.** Which MIC does the source give for `COc1cc(OC)cc(-n2sc3ccccc3c2=O)c1` here?
**A.** ≤ 0.25 µg/mL

Tested on: Staphylococcus aureus
Experiment: Antibacterial activity against methicillin-resistant Staphylococcus aureus ATCC 33591 measured after overnight incubation by broth double-dilution method
Format: functional
Details: not given
Outline: as §1

**Q.** Which MIC does the source give for `COc1cc(OC)cc(-n2sc3ccccc3c2=O)c1` here?
**A.** ≤ 0.25 µg/mL

Tested on: Staphylococcus aureus
Experiment: Antibacterial activity against methicillin-resistant Staphylococcus aureus 1 measured after overnight incubation by broth double-dilution method
Format: functional
Details: not given
Outline: as §1

**Q.** With `COc1cc(OC)cc(-n2sc3ccccc3c2=O)c1` as the compound, how does the MIC read?
**A.** ≤ 0.25 µg/mL

Tested on: Staphylococcus aureus
Experiment: Antibacterial activity against methicillin-resistant Staphylococcus aureus 2 measured after overnight incubation by broth double-dilution method
Format: functional
Details: not given
Outline: as §1

**Q.** With `COc1cc(OC)cc(-n2sc3ccccc3c2=O)c1` as the compound, how does the MIC read?
**A.** 1 µg/mL (≈ 3.48 µM)

Tested on: Staphylococcus aureus
Experiment: Antibacterial activity against methicillin-resistant Staphylococcus aureus BRS3 measured after overnight incubation by broth double-dilution method
Format: functional
Details: not given
Outline: as §1

**Q.** For `COc1cc(OC)cc(-n2sc3ccccc3c2=O)c1`, which MIC is on record?
**A.** 2 µg/mL (≈ 6.96 µM)

Tested on: Staphylococcus aureus
Experiment: Antibacterial activity against methicillin-resistant Staphylococcus aureus C1 measured after overnight incubation by broth double-dilution method
Format: functional
Details: not given
Outline: as §1

**Q.** With `COc1cc(OC)cc(-n2sc3ccccc3c2=O)c1` as the compound, how does the MIC read?
**A.** 0.5 µg/mL (≈ 1.74 µM)

Tested on: Staphylococcus aureus
Experiment: Antibacterial activity against methicillin-resistant Staphylococcus aureus C2 measured after overnight incubation by broth double-dilution method
Format: functional
Details: not given
Outline: as §1

**Q.** For `COc1cc(OC)cc(-n2sc3ccccc3c2=O)c1`, which MIC is on record?
**A.** ≤ 0.25 µg/mL

Tested on: Staphylococcus aureus
Experiment: Antibacterial activity against methicillin-resistant Staphylococcus aureus C7 measured after overnight incubation by broth double-dilution method
Format: functional
Details: not given
Outline: as §1

**Q.** For `COc1cc(OC)cc(-n2sc3ccccc3c2=O)c1`, which MIC is on record?
**A.** 0.5 µg/mL (≈ 1.74 µM)

Tested on: Staphylococcus aureus
Experiment: Antibacterial activity against methicillin-resistant Staphylococcus aureus C14 measured after overnight incubation by broth double-dilution method
Format: functional
Details: not given
Outline: as §1

**Q.** With `COc1cc(OC)cc(-n2sc3ccccc3c2=O)c1` as the compound, how does the MIC read?
**A.** 2 µg/mL (≈ 6.96 µM)

Tested on: Staphylococcus aureus
Experiment: Antibacterial activity against methicillin-resistant Staphylococcus aureus C16 measured after overnight incubation by broth double-dilution method
Format: functional
Details: not given
Outline: as §1

**Q.** For `COc1cc(OC)cc(-n2sc3ccccc3c2=O)c1`, which MIC is on record?
**A.** 2 µg/mL (≈ 6.96 µM)

Tested on: Staphylococcus aureus
Experiment: Antibacterial activity against methicillin-resistant Staphylococcus aureus C19 measured after overnight incubation by broth double-dilution method
Format: functional
Details: not given
Outline: as §1

**Q.** With `COc1cc(OC)cc(-n2sc3ccccc3c2=O)c1` as the compound, how does the MIC read?
**A.** ≤ 0.25 µg/mL

Tested on: Staphylococcus aureus
Experiment: Antibacterial activity against methicillin-resistant Staphylococcus aureus G1 measured after overnight incubation by broth double-dilution method
Format: functional
Details: not given
Outline: as §1

**Q.** With `COc1cc(OC)cc(-n2sc3ccccc3c2=O)c1` as the compound, how does the MIC read?
**A.** 1 µg/mL (≈ 3.48 µM)

Tested on: Staphylococcus aureus
Experiment: Antibacterial activity against methicillin-resistant Staphylococcus aureus G6 measured after overnight incubation by broth double-dilution method
Format: functional
Details: not given
Outline: as §1

**Q.** With `COc1cc(OC)cc(-n2sc3ccccc3c2=O)c1` as the compound, how does the MIC read?
**A.** 1 µg/mL (≈ 3.48 µM)

Tested on: Staphylococcus aureus
Experiment: Antibacterial activity against methicillin-resistant Staphylococcus aureus G12 measured after overnight incubation by broth double-dilution method
Format: functional
Details: not given
Outline: as §1

**Q.** With `COc1cc(OC)cc(-n2sc3ccccc3c2=O)c1` as the compound, how does the MIC read?
**A.** 0.5 µg/mL (≈ 1.74 µM)

Tested on: Staphylococcus aureus
Experiment: Antibacterial activity against methicillin-resistant Staphylococcus aureus G14 measured after overnight incubation by broth double-dilution method
Format: functional
Details: not given
Outline: as §1

**Q.** For `COc1cc(OC)cc(-n2sc3ccccc3c2=O)c1`, which MIC is on record?
**A.** ≤ 0.25 µg/mL

Tested on: Staphylococcus aureus
Experiment: Antibacterial activity against methicillin-resistant Staphylococcus aureus NRS4 measured after overnight incubation by broth double-dilution method
Format: functional
Details: not given
Outline: as §1

**Q.** With `COc1cc(OC)cc(-n2sc3ccccc3c2=O)c1` as the compound, how does the MIC read?
**A.** 2 µg/mL (≈ 6.96 µM)

Tested on: Staphylococcus aureus
Experiment: Antibacterial activity against methicillin-resistant Staphylococcus aureus NRS51 measured after overnight incubation by broth double-dilution method
Format: functional
Details: not given
Outline: as §1

**Q.** For `COc1cc(OC)cc(-n2sc3ccccc3c2=O)c1`, which MIC is on record?
**A.** 1 µg/mL (≈ 3.48 µM)

Tested on: Staphylococcus aureus
Experiment: Antibacterial activity against methicillin-resistant Staphylococcus aureus NRS77 measured after overnight incubation by broth double-dilution method
Format: functional
Details: not given
Outline: as §1

**Q.** Which MIC does the source give for `COc1cc(OC)cc(-n2sc3ccccc3c2=O)c1` here?
**A.** 2 µg/mL (≈ 6.96 µM)

Tested on: Staphylococcus aureus
Experiment: Antibacterial activity against methicillin-resistant Staphylococcus aureus S14 measured after overnight incubation by broth double-dilution method
Format: functional
Details: not given
Outline: as §1

**Q.** Which MIC does the source give for `COc1cc(OC)cc(-n2sc3ccccc3c2=O)c1` here?
**A.** ≤ 0.25 µg/mL

Tested on: Staphylococcus aureus
Experiment: Antibacterial activity against methicillin-resistant Staphylococcus aureus S17 measured after overnight incubation by broth double-dilution method
Format: functional
Details: not given
Outline: as §1

**Q.** With `COc1cc(OC)cc(-n2sc3ccccc3c2=O)c1` as the compound, how does the MIC read?
**A.** 1 µg/mL (≈ 3.48 µM)

Tested on: Staphylococcus aureus
Experiment: Antibacterial activity against methicillin-resistant Staphylococcus aureus S22 measured after overnight incubation by broth double-dilution method
Format: functional
Details: not given
Outline: as §1

**Q.** Which MIC does the source give for `COc1cc(OC)cc(-n2sc3ccccc3c2=O)c1` here?
**A.** 0.5 µg/mL (≈ 1.74 µM)

Tested on: Staphylococcus aureus
Experiment: Antibacterial activity against methicillin-resistant Staphylococcus aureus S24 measured after overnight incubation by broth double-dilution method
Format: functional
Details: not given
Outline: as §1

**Q.** With `COc1cc(OC)cc(-n2sc3ccccc3c2=O)c1` as the compound, how does the MIC read?
**A.** ≤ 0.25 µg/mL

Tested on: Staphylococcus aureus
Experiment: Antibacterial activity against methicillin-resistant Staphylococcus aureus USA100 measured after overnight incubation by broth double-dilution method
Format: functional
Details: not given
Outline: as §1

**Q.** For `COc1cc(OC)cc(-n2sc3ccccc3c2=O)c1`, which MIC is on record?
**A.** 0.5 µg/mL (≈ 1.74 µM)

Tested on: Staphylococcus aureus
Experiment: Antibacterial activity against methicillin-resistant Staphylococcus aureus USA200 measured after overnight incubation by broth double-dilution method
Format: functional
Details: not given
Outline: as §1

**Q.** Which MIC does the source give for `COc1cc(OC)cc(-n2sc3ccccc3c2=O)c1` here?
**A.** 0.5 µg/mL (≈ 1.74 µM)

Tested on: Staphylococcus aureus
Experiment: Antibacterial activity against methicillin-resistant Staphylococcus aureus USA300 measured after overnight incubation by broth double-dilution method
Format: functional
Details: not given
Outline: as §1

**Q.** With `COc1cc(OC)cc(-n2sc3ccccc3c2=O)c1` as the compound, how does the MIC read?
**A.** ≤ 0.25 µg/mL

Tested on: Staphylococcus aureus
Experiment: Antibacterial activity against methicillin-resistant Staphylococcus aureus USA600 measured after overnight incubation by broth double-dilution method
Format: functional
Details: not given
Outline: as §1

**Q.** With `COc1cc(OC)cc(-n2sc3ccccc3c2=O)c1` as the compound, how does the MIC read?
**A.** 2 µg/mL (≈ 6.96 µM)

Tested on: Staphylococcus epidermidis
Experiment: Antibacterial activity against Staphylococcus epidermidis ATCC 35984 measured after overnight incubation by broth double-dilution method
Format: functional
Details: RP62A
Outline: (§2)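 MIC by broth double-dilution in Mueller-Hinton medium. Re-testing at the time-kill inoculum used 1×10^6 CFU/mL.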

**Q.** Which MIC does the source give for `COc1cc(OC)cc(-n2sc3ccccc3c2=O)c1` here?
**A.** 0.25 µg/mL (≈ 0.87 µM)

Tested on: Enterococcus faecalis
Experiment: Antibacterial activity against Enterococcus faecalis ATCC 29212 measured after overnight incubation by broth double-dilution method
Format: functional
Details: not given
Outline: as §2

**Q.** For `COc1cc(OC)cc(-n2sc3ccccc3c2=O)c1`, which MIC is on record?
**A.** 2 µg/mL (≈ 6.96 µM)

Tested on: Enterococcus faecalis
Experiment: Antibacterial activity against Enterococcus faecalis ATCC 49533 measured after overnight incubation by broth double-dilution method
Format: functional
Details: not given
Outline: as §2

**Q.** Which MIC does the source give for `COc1cc(OC)cc(-n2sc3ccccc3c2=O)c1` here?
**A.** 7.8 µg/mL (≈ 27.1 µM)

Tested on: Enterococcus faecium
Experiment: Antibacterial activity against Enterococcus faecium BM4105-RF measured after overnight incubation by broth double-dilution method
Format: functional
Details: not given
Outline: as §1

**Q.** With `COc1cc(OC)cc(-n2sc3ccccc3c2=O)c1` as the compound, how does the MIC read?
**A.** 3.9 µg/mL (≈ 13.6 µM)

Tested on: Enterococcus
Experiment: Antibacterial activity against Vancomycin-resistant Enterococcus measured after overnight incubation by broth double-dilution method
Format: functional
Details: not given
Outline: as §1

**Q.** For `COc1cc(OC)cc(-n2sc3ccccc3c2=O)c1`, which MIC is on record?
**A.** 0.5 µg/mL (≈ 1.74 µM)

Tested on: Listeria monocytogenes
Experiment: Antibacterial activity against Listeria monocytogenes ATCC 19115 measured after overnight incubation by broth double-dilution method
Format: functional
Details: not given
Outline: as §2

**Q.** Which MIC does the source give for `COc1cc(OC)cc(-n2sc3ccccc3c2=O)c1` here?
**A.** 2 µg/mL (≈ 6.96 µM)

Tested on: Mycolicibacterium smegmatis
Experiment: Antibacterial activity against Mycobacterium smegmatis MC2-155 measured after overnight incubation by broth double-dilution method
Format: functional
Details: str. MC2 155
Outline: as §1

**Q.** For `COc1cc(OC)cc(-n2sc3ccccc3c2=O)c1`, which MIC is on record?
**A.** 2 µg/mL (≈ 6.96 µM)

Tested on: Staphylococcus aureus
Experiment: Antibiofilm activity against methicillin-sensitive Staphylococcus aureus ATCC 6538 assessed as reduction of biofilm at […] measured after 24 hrs by crystal violet staining based method relative to control
Format: functional
Parameters: scale not given: the % may be the effect or the level left
Details: not given

**Q.** For `COc1cc(OC)cc(-n2sc3ccccc3c2=O)c1`, which Activity is on record?
**A.** 40%

Tested on: Staphylococcus epidermidis
Experiment: Antibiofilm activity against Staphylococcus epidermidis ATCC 35984 assessed as reduction of biofilm at […] ug/ml measured after 24 hrs by crystal violet staining based method relative to control
Format: functional, RP62A
Parameters: scale not given: the % may be the effect or the level left
Details: not given

**Q.** For `COc1cc(OC)cc(-n2sc3ccccc3c2=O)c1`, which Activity is on record?
**A.** 50%

Tested on: not listed separately
Experiment: Cytotoxicity against HEK293 cells assessed as cell death at […] measured after 24 hrs by resazurin dye-based fluorescence analysis relative to untreated control
Format: toxicity
Details: human, hek293, 24 h

**Q.** With `COc1cc(OC)cc(-n2sc3ccccc3c2=O)c1` as the compound, how does the Activity read?
**A.** > 20%
